Bioassay records: PubChem BioAssay, several laboratories
MT stabilizer = stabilizes microtubules in HeLa cells | HeLa tubulin immunostaining HCS, 24 h; share of cells brighter than vehicle mean+2SD | % tubulin-high responders, % at 10 µM | 200,000 compounds, 0.83% hits | AID 2205;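 active means plate Z-score above 3 for both tubulin-high and condensed-nucleus cell shares, with cell loss under 80%, at 10 µM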;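 further: anti alpha tubulin signal scored within the nucleus-defined area of each cell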
b-catenin transl = alters nuclear translocation of beta-catenin in HeLa cells; immunofluorescence imaging; nuclear translocation activity, % at 5 µM; 190,000 compounds, 0.3% hits; AID 1665;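 active means nuclear translocation activity above 50% at 5 µM, with a well cell count of 50 or more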;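 further: per-cell ratio of nuclear to cytoplasmic median beta-catenin stain intensity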
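Signal – beta-catenin immunofluorescence imaging with DAPI · Test system – human HeLa cell line · Dosing – 5 µM primary single dose, 0.1% DMSO, 0.02–20 µM confirmation series · Measure – % activation, nuclear-to-cytoplasmic median beta-catenin signal ratio per cell · Incubation – 24 h compound exposure at 37°C, 5% CO2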
Autophagy HCS = modulators of autophagy. AID 463193. calls only at 10 µM (by protocol). MEF GFP-LC3 puncta imaging; test concentration mostly 10 µM. 190,000 compounds, 0.98% hits;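 active means percentage of spot-positive cells more than 3 SD above its plate mean, without a fluorescence outlier flag or 80% toxicity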
Ins promoter up = MIN6 insulin promoter up-regulation | MIN6 insulin promoter-GFP reporter, high-content imaging; active compounds read high | 190,000 compounds, 0.3% hits | z-score at 5 µM;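 active means z-score above 3 at 5 µM with at least 500 cells counted in the well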
Numbers stand for hits; i = inactive; nt = no result shown; + = active, no number. Most compounds without a hit are left out; they make up all but 1.9% or so of the library.

SMILES	MT stabilizer	b-catenin transl	Autophagy HCS	Ins promoter up
Cc1ccc(S(=O)(=O)CCSc2nc(C)cc(C(F)(F)F)c2C#N)cc1	i	i	+	nt
CC(=O)Nc1ccc(NC(=O)C(C)OC(=O)CNS(=O)(=O)c2cccc(Cl)c2)cc1 (stereo not drawn)	i	i	i	i
CCC(=Nc1ccccc1OC)C1=C(O)CC(c2ccccc2)CC1=O (stereo not drawn)	15.1	i	i	i
CCOP(=O)(OCC)C(C#N)=C1SCN(c2ccccc2)CS1	i	nt	i	nt
Cc1csc(NC(=O)CSc2nnc3c4ccccc4nc(C(C)(C)C)n23)n1	46.3	58.5	i	i
CCOc1ccc(/C=C2/SC(=O)NC2=S)cc1	i	i	i	i
COc1ccc(/C=C(\C#N)C(=O)OCC(=O)Nc2c(C)cccc2C(C)C)cc1	i	i	i	3.36
COc1cccc(C2=NOC(C(=O)NCc3cccs3)C2)c1 (stereo not drawn)	21.9	97.8	i	i
CCOC(=O)C1=C(C)N(C)C(=S)NC1c1ccc(Cl)cc1Cl (stereo not drawn)	i	i	i	i
CCC(=O)Nc1ccccc1Nc1cc(C#N)c(C#N)cc1[N+](=O)[O-]	nt	i	nt	i
COc1ccc(OC)c(-c2cc(-c3cccnc3)nc(N)c2C#N)c1	nt	i	nt	i
Fc1ccc(C2CC(c3ccco3)=NN2c2ccccc2)cc1 (stereo not drawn)	i	i	i	3.51
CN(C)c1ccc(/C=C/C(O)=C2/C(=O)N(C)C3(C)CC2c2ccccc2O3)cc1 (stereo not drawn)	i	i	i	nt
CC(=O)NC(=S)Nc1ccc(NC(=S)NC(=O)/C=C/c2ccco2)cc1	nt	i	nt	nt
CCOc1ccc(N2C(=O)/C(=C/c3cccs3)N(CC(=O)OC)C2=S)cc1	i	nt	i	nt
Cc1ccc2nc3sc(C(=O)N4CCCc5ccccc54)c(N)c3cc2c1	28.1	i	i	i
CCCCCN=CC1=C(O)CC(c2ccccc2)CC1=O (stereo not drawn)	i	i	i	i
C=CCOC(=O)C1=C[C@@H](c2ccc(C(F)(F)F)cc2)[C@H](CCCO)[C@@H](OCC)O1	i	i	i	i
CCC(C)Oc1ccccc1C1CC(=O)NC2=C1C(=O)CCC2 (stereo not drawn)	60.2	i	i	i
O=C(CSc1nnc(CCc2nc3ccccc3[nH]2)n1-c1ccccc1)NCc1ccco1	i	i	+	i
CCCCn1c(=O)[nH]c(=O)c2c1nc(-c1ccccc1F)n2Cc1ccccc1	i	i	i	i
CC1=NNC(=O)C1CCC(=O)N/N=C/c1ccc(C)cc1 (stereo not drawn)	nt	i	nt	3.3
O=C(NC1CCCCC1)c1cc([N+](=O)[O-])ccc1N1CCCCC1	i	i	i	i
CC1=C([N+](=O)[O-])C(c2ccccc2)C2=C(N1)c1ccccc1C2=O (stereo not drawn)	9.9	i	+	i
